Assay results published in ChEMBL document CHEMBL1165965, “Synthesis and structure-activity relationships of 1,2,3,4-tetrahydropyrido[2,3-b]pyrazines as potent and selective inhibitors of the anaplastic lymphoma kinase” (Bioorg Med Chem, 2010).

Tests used:
[1] = biological target: Homeodomain-interacting protein kinase 2 (Homo sapiens) (UniProt Q9H2X6); assay: Inhibition of HIPK2 at 1 uM
[2] = tested on: Serine/threonine-protein kinase B-raf (Homo sapiens), P15056 [V600E]; assay: Inhibition of BRAF V600E mutant at 1 uM
Serine/threonine-protein kinase B-raf (Homo sapiens), P15056 [V600E], sequence (P15056 whole entry V600E): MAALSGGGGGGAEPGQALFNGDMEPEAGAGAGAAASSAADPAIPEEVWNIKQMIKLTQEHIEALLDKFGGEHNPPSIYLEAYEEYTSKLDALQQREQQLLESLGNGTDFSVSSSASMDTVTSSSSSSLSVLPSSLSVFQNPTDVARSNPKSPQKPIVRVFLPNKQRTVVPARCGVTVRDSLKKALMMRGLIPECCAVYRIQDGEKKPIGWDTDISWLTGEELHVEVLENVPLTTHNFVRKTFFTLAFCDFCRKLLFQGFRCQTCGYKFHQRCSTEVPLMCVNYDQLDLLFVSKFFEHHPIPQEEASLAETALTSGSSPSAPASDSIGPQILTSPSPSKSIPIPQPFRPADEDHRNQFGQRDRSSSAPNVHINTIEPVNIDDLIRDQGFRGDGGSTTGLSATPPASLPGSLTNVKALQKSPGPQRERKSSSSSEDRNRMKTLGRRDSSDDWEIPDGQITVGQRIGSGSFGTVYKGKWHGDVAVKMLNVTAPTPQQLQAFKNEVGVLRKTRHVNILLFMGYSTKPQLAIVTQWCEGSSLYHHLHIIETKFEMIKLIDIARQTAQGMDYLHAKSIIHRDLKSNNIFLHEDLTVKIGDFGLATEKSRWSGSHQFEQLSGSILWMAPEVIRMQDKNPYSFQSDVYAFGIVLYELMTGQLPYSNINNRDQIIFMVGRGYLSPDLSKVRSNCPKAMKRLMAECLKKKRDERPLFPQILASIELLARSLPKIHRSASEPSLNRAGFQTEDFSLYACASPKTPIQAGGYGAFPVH
Method in brief: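 Ambit KINOMEscan screen at a single concentration across a 250–400 kinase panel, recorded as percent inhibition. Selectivity was expressed as S(90), the fraction of kinases inhibited >90%.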

[3] = biological target: Casein kinase I isoform gamma-3 (Homo sapiens) (UniProt Q9Y6M4); assay: Inhibition of CSNK1G3 at 1 uM
Casein kinase I isoform gamma-3 (Homo sapiens), sequence (Q9Y6M4 whole entry, looked up, canonical isoform): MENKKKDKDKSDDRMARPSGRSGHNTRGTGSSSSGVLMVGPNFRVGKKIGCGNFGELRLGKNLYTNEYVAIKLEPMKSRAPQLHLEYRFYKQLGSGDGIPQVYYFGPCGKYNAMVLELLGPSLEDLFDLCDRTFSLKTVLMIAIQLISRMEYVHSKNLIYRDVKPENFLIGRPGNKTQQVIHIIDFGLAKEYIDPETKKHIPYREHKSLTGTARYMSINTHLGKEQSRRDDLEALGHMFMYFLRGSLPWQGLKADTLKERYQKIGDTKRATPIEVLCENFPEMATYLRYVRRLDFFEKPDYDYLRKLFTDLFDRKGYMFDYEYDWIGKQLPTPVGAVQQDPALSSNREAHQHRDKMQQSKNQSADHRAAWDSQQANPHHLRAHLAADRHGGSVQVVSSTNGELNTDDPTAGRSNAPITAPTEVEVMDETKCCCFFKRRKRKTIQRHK
Method in brief: (§1)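 Single-concentration screen using Ambit Bioscience KINOMEscan technology across a panel of 250–400 kinases. Per-kinase inhibition from this screen was summarized as S(90), the fraction of kinases inhibited by more than 90%.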

[4] = biological target: Serine/threonine-protein kinase 38 (Homo sapiens) (UniProt Q15208); assay: Inhibition of NDR1 at 1 uM
Serine/threonine-protein kinase 38 (Homo sapiens), sequence (Q15208 2-465 limits assumed): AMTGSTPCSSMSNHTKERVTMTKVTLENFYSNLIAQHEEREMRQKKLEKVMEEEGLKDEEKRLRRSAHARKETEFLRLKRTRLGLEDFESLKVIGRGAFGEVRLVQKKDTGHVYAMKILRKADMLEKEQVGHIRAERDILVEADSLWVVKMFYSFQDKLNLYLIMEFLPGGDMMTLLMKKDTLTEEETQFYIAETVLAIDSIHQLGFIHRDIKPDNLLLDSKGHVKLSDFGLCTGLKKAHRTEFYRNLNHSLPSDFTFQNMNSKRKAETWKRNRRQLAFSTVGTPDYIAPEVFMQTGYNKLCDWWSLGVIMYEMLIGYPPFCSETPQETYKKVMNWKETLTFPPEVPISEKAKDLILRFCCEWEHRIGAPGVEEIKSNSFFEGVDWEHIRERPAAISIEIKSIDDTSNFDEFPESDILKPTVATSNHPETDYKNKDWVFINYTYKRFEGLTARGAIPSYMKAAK

[5] = biological target: Ribosomal protein S6 kinase alpha-6 (Homo sapiens) (UniProt Q9UK32); assay: Inhibition of RPS6KA6 N-terminal domain1 at 1 uM
Ribosomal protein S6 kinase alpha-6 (Homo sapiens), sequence (Q9UK32 whole entry, the tested form may be a part): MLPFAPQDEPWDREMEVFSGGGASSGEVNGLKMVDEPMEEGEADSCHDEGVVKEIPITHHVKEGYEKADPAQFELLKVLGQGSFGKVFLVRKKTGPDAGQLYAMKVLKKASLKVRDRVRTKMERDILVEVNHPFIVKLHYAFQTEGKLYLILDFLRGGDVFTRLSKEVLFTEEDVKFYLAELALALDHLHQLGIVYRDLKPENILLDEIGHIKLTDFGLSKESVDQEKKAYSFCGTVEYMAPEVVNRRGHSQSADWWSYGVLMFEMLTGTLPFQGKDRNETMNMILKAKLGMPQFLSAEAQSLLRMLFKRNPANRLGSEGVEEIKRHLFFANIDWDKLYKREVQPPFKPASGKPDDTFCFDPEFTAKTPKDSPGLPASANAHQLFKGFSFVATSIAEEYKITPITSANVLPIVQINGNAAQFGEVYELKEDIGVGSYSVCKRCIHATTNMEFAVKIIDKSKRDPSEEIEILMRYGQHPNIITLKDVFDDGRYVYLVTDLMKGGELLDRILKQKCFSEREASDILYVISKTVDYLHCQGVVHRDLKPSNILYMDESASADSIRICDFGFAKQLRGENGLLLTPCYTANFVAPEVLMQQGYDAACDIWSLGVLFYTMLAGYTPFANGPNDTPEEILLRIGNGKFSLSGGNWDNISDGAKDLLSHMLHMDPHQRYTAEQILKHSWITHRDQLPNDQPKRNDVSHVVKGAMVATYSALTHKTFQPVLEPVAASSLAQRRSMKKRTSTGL

[6] = biological target: Ephrin type-A receptor 4 (Homo sapiens) (UniProt P54764); assay: Inhibition of EPHA4 at 1 uM; method in brief: as §1
Ephrin type-A receptor 4 (Homo sapiens), sequence (P54764 whole entry): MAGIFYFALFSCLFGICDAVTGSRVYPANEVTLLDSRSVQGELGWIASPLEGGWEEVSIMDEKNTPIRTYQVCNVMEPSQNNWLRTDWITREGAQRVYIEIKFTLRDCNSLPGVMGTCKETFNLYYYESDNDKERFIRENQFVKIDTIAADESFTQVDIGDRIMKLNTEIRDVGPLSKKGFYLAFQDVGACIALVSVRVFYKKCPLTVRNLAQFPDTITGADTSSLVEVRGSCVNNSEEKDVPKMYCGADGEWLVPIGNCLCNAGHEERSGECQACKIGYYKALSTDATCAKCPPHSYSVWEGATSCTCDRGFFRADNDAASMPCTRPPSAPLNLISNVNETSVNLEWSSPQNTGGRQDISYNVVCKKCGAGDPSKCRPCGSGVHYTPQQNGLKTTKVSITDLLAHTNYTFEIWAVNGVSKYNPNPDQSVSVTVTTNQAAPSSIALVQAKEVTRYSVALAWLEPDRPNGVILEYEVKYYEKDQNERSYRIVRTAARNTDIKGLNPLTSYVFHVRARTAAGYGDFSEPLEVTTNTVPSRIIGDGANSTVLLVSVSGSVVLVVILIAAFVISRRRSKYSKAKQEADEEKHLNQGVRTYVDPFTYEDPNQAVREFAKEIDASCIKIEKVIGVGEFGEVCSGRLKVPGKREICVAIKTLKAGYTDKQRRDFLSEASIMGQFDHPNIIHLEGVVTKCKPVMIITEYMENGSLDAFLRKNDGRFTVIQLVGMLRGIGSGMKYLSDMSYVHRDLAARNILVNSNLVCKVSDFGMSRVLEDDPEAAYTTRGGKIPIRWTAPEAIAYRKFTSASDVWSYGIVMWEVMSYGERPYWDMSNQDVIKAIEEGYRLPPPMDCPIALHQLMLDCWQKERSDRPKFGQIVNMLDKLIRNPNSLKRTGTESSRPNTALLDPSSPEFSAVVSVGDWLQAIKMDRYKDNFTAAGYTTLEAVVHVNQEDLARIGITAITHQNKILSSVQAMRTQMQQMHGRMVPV

[7] = tested on: Tyrosine-protein kinase ABL1 (Homo sapiens), P00519 [F317I]; assay: Inhibition of ABL1 F317I mutant at 1 uM
Tyrosine-protein kinase ABL1 (Homo sapiens), P00519 [F317I], sequence (P00519 whole entry F317I): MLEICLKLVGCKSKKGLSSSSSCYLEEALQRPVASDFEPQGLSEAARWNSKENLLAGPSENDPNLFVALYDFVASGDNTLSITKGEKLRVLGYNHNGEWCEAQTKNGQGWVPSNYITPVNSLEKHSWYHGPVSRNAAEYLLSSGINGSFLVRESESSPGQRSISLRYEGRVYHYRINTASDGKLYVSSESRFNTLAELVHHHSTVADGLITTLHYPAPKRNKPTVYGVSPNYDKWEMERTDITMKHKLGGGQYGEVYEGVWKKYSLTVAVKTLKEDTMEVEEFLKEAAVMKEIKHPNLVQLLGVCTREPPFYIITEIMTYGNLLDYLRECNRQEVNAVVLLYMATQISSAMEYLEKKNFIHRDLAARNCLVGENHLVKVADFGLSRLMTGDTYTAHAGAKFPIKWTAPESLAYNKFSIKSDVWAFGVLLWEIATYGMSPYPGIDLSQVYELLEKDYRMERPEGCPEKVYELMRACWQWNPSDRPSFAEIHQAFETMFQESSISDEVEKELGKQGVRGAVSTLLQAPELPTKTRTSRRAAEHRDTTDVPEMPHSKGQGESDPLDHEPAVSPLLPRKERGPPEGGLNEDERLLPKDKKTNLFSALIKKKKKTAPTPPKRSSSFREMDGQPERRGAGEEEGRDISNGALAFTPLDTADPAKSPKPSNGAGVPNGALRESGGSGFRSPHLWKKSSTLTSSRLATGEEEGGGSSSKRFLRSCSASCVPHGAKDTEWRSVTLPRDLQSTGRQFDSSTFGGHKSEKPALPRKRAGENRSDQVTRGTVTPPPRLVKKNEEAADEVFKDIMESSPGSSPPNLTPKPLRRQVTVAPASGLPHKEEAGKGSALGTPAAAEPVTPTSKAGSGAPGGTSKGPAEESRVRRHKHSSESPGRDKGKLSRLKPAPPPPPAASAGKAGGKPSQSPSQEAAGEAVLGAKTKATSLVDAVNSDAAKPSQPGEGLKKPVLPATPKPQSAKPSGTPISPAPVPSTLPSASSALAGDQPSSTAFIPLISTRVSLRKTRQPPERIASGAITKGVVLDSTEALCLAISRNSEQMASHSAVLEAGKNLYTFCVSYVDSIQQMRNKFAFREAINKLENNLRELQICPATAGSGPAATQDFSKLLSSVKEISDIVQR

[8] = biological target: MAP kinase-interacting serine/threonine-protein kinase 2 (Homo sapiens) (UniProt Q9HBH9); assay: Inhibition of MKNK2 at 1 uM
MAP kinase-interacting serine/threonine-protein kinase 2 (Homo sapiens), sequence (Q9HBH9 whole entry, looked up): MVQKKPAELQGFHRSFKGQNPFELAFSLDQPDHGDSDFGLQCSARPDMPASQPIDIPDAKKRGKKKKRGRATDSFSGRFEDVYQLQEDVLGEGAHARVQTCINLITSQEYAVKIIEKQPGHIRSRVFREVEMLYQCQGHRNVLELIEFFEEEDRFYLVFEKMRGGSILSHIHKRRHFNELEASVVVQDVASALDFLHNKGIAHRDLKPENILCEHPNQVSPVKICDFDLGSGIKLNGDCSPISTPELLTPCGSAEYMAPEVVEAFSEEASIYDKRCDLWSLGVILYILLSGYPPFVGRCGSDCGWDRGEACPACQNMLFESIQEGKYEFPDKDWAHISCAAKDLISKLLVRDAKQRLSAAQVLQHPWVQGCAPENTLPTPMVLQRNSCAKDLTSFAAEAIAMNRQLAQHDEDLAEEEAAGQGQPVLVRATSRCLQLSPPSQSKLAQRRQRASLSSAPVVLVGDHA
Method in brief: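 Kinase-panel screen using KINOMEscan technology, with 250–400 kinases per panel. Each compound was tested at a single concentration, and inhibition of each kinase was recorded. Selectivity was summarised as S(90), the fraction of kinases inhibited by more than 90%.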

[9] = biological target: T1, Cyclin-dependent kinase-like 5 (Homo sapiens) (UniProt O76039); assay: Inhibition of CDKL5 at 1 uM
T1 sequence (whole entry): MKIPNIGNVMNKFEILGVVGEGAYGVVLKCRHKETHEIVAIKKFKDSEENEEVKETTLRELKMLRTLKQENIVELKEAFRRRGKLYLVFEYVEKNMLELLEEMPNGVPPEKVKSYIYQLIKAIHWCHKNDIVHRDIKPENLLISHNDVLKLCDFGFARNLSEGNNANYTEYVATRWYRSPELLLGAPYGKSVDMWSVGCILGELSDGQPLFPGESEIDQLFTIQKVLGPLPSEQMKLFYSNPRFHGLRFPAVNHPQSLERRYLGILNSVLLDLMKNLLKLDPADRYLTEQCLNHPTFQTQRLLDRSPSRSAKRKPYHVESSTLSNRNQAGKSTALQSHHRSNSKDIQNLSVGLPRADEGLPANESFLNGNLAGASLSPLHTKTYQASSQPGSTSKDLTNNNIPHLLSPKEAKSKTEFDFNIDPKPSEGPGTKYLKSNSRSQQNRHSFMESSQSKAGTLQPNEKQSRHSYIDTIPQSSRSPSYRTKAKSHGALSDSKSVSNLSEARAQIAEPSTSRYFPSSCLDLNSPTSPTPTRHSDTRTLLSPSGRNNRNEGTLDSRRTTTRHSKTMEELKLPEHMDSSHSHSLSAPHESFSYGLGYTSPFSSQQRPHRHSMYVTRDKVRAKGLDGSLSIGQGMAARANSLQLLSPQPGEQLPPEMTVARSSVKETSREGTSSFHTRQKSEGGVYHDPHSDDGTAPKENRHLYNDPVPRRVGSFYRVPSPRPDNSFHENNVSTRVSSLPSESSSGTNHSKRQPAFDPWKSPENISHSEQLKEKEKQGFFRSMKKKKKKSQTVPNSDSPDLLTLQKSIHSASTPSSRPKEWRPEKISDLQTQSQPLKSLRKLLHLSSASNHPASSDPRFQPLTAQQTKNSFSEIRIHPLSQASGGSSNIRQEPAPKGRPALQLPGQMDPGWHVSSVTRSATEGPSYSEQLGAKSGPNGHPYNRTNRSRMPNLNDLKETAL

[10] = biological target: T2, cAMP-dependent protein kinase catalytic subunit PRKX (Homo sapiens) (UniProt P51817); assay: Inhibition of PRKX at 1 uM
T2 sequence (whole entry): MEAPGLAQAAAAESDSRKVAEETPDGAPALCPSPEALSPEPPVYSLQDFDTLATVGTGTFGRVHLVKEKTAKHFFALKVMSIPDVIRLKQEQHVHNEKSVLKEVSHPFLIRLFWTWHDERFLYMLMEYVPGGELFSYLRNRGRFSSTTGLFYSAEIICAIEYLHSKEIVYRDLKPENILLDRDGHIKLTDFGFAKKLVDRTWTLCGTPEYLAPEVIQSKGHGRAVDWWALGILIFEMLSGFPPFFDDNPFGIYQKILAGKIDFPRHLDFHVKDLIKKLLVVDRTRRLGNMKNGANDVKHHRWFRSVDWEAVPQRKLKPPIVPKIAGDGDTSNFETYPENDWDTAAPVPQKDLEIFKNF

[11] = biological target: T3, Serine/threonine-protein kinase D1 (Homo sapiens) (UniProt Q15139); assay: Inhibition of PRKD1 at 1 uM
T3 sequence (whole entry): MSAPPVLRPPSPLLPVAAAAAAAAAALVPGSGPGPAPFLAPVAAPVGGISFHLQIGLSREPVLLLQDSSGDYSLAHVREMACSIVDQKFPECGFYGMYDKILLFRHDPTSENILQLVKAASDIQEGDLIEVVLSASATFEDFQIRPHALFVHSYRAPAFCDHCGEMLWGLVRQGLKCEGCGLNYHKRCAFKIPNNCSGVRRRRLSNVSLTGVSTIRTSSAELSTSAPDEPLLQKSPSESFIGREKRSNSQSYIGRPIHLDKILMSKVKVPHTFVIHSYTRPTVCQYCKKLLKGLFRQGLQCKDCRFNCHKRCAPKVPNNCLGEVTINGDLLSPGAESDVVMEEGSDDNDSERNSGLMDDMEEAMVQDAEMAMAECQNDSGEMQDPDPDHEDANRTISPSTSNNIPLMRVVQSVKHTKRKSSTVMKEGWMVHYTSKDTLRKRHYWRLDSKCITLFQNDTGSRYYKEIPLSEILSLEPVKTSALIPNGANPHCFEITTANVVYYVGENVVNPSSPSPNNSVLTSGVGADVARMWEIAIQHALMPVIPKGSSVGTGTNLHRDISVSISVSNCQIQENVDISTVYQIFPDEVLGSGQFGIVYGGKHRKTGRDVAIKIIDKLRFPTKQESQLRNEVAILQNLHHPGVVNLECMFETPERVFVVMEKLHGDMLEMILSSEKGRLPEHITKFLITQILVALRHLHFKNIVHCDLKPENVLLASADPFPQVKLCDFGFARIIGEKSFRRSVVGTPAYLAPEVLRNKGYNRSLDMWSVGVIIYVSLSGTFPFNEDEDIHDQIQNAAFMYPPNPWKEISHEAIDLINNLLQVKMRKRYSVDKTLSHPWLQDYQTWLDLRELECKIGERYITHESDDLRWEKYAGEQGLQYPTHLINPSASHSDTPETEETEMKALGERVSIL

Row | SMILES | inhibition [1] [%] | inhibition [2] [%] | inhibition [3] [%] | inhibition [4] [%] | inhibition [5] [%] | inhibition [6] [%] | inhibition [7] [%] | inhibition [8] [%] | inhibition [9] [%] | inhibition [10] [%] | inhibition [11] [%]
1 | CN1CCN(c2ccc(-c3cnc4c(c3)N(Cc3cc(Cl)ccc3C(F)(F)F)CCN4)cn2)CC1 | < 50 | < 50 | < 50 | < 50 | < 50 | < 50 | < 50 | < 50 | < 50 | < 50 | < 50
2 | CN1CCN(c2ccc(-c3cnc4c(c3)N(Cc3cc(F)ccc3F)CCN4)cn2)CC1 | < 50 | < 50 | < 50 | < 50 | < 50 | < 50 | < 50 | < 50 | < 50 | < 50 | 67
3 | CN1CCN(c2ccc(-c3cnc4c(c3)N(Cc3cc(Cl)ccc3Cl)CCN4)cn2)CC1 | < 50 | < 50 | < 50 | < 50 | < 50 | < 50 | < 50 | < 50 | < 50 | < 50 | < 50
4 | CN1CCN(c2ccc(-c3cnc4c(c3)N(Cc3c(F)ccc(F)c3Cl)CCN4)cn2)CC1 | < 50 | < 50 | < 50 | < 50 | < 50 | < 50 | 74 | < 50 | < 50 | < 50 | 67
5 | FC(F)(F)c1ccc(Cl)cc1CN1CCNc2ncc(-c3ccnc(N4CCNCC4)c3)cc21 | < 50 | < 50 | < 50 | < 50 | < 50 | < 50 | < 50 | < 50 | < 50 | < 50 | < 50

Continued, values first:

Row | inhibition [1] [%] | inhibition [2] [%] | inhibition [3] [%] | inhibition [4] [%] | inhibition [5] [%] | inhibition [6] [%] | inhibition [7] [%] | inhibition [8] [%] | inhibition [9] [%] | inhibition [10] [%] | inhibition [11] [%] | SMILES
6 | < 50 | < 50 | < 50 | < 50 | < 50 | < 50 | < 50 | < 50 | < 50 | < 50 | < 50 | CC(=O)N1CCN(c2cc(-c3cnc4c(c3)N(Cc3cc(Cl)ccc3C(F)(F)F)CCN4)ccn2)CC1
7 |  | < 50 | < 50 |  | < 50 | < 50 | < 50 | < 50 |  | < 50 |  | O=C(O)c1ccc(-c2cnc3c(c2)N(Cc2cc(Cl)ccc2C(F)(F)F)CCN3)cc1
8 |  | < 50 | < 50 |  | < 50 | < 50 |  | < 50 |  | < 50 |  | O=C(c1ccc(-c2cnc3c(c2)N(Cc2cc(Cl)ccc2C(F)(F)F)CCN3)cc1)N1CCCCC1
9 |  | < 50 | < 50 |  | < 50 | < 50 |  | < 50 |  | < 50 |  | COC1CCN(C(=O)c2ccc(-c3cnc4c(c3)N(Cc3cc(Cl)ccc3C(F)(F)F)CCN4)cc2)CC1
10 |  | < 50 | < 50 |  | < 50 | < 50 |  | < 50 |  | < 50 |  | O=C(c1ccc(-c2cnc3c(c2)N(Cc2cc(Cl)ccc2C(F)(F)F)CCN3)cc1)N1CCC(N2CCCC2)CC1
